Hits are enriched below; roughly 2.4% of the tested compounds scored in any of these assays.
zVAD death inh: blocks zVAD induced death of L929 cells; L929 zVAD necroptosis rescue, ATP luminescence, 24 h; with zVAD 60 µM; viability rescue, % at 10 µM; hit rate 0.38% among 220,000; AID 1377;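 active = activation, scaled between plate controls, above about 75%, limit read from the data; inactive = activation under that limit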;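 also: 0% = zVAD with DMSO and 100% = DMSO alone without zVAD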
Hck-Nef inh: blocks Nef-activated human Hck kinase | Recombinant Hck-YEEI plus Nef, Z-Lyte FRET kinase assay | AID 463187 | hit rate 0.68% among 220,000 | inhibition, % at 20 µM | P08631;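 active = Hck-Nef kinase inhibition above about 50%, limit read from the data; inactive = inhibition below that limit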;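 also: 0% = DMSO with Hck plus Nef and 100% = Hck alone without Nef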
Dynein transport: blocks dynein driven cargo transport along microtubules. 3617.4 mouse cells, GR-EGFP nuclear translocation imaging; test concentration mostly 20 µM; stimulated with dexamethasone, 1 µM; active compounds read low. z-score, hits read low. hit rate 0.47% among 220,000. AID 1381;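 active = plate z-score of nuclear minus cytoplasmic receptor signal below a set negative limit, without overly bright fluorescence or cell loss, cut at about -3.5 in these data, passing the limit was not always enough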;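 also: z-score of nuclear minus cytoplasmic ring GR-EGFP intensity difference per well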
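medium = tetracycline-free induction medium containing charcoal-stripped FBS | probe or stimulus = dexamethasone, 1.0 µM final | timing = 48 h induction, then 1 h compound, then 30 min agonist, 37 °C | detection = automated 10x imaging of fixed Hoechst-stained cells | read-out basis = nuclear versus cytoplasmic GR-EGFP signal, averaged per well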
TNF necrop inh: TNF-alpha cell death inhibition in Jurkat FADD-/- cells | Jurkat FADD-/- TNF necroptosis rescue, ATP luminescence, 24 h; 0 = TNF only, 100 = no-TNF cells | activation (protection from cell death), % at 10 µM | hit rate 0.068% among 220,000;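 active = activation, meaning protection from cell death, of at least 50% relative to plate controls; inactive = activation below 50%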;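 also: necroptosis triggered by 40 ng/mL TNF-alpha added together with compound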
Autophagy HCS: alters autophagy in cells. MEF GFP-LC3 puncta imaging; test concentration mostly 10 µM. calls only at 10 µM (by protocol). hit rate 0.98% among 190,000. AID 463193;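 active = percentage of spot-positive cells more than 3 SD above its plate mean, without a fluorescence outlier flag or 80% toxicity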;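 also: spot-positive cell cutoff set from DMSO-treated cells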
Mdm2 ligase inh: inhibitors of human Mdm2 E3 ubiquitin ligase; signal enhancement, % at 5 µM; cell-based MDM2 ubiquitination luciferase reporter, 2 h; 0 = plate control, 100 = twice control, blank-subtracted; hit rate 0.11% among 210,000; AID 1230; Q00987;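 active = signal enhancement of 30% or more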;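 also: luminescence tracks abundance of the self-degrading MDM2-luciferase fusion protein; higher signal means inhibition of MDM2 E3 ligase activity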
Target sequence (Q00987 whole entry, looked up, the tested form may be a part): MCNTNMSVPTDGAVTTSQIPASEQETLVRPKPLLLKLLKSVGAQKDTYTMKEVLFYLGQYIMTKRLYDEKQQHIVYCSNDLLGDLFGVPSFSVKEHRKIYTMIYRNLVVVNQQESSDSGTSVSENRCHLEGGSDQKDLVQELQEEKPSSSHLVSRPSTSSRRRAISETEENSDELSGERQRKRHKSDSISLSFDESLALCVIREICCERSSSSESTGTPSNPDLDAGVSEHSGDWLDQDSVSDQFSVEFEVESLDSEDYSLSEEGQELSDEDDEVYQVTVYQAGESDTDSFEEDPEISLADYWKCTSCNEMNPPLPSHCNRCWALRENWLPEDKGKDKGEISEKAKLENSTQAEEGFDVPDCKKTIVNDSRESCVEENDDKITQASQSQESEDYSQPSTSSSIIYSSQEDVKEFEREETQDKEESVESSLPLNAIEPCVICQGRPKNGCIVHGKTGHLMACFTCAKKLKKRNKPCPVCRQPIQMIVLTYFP
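Assay system: mammalian cells stably expressing self-ubiquitinating, self-degrading MDM2 E3–luciferase fusion. Quantity: 2000 cells in each well. Medium: DMEM culture medium. Compound dosing: single-point 5 µM. Timing: cell settling 4 h, compound treatment 2 h, both 37 °C. Technique: luciferase luminescence. Read-out basis: percent signal gain over controls, blank-subtracted. Benchmarks: plate controls and plate blanks.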
* marks the source's active call; other numbers are inactive results; i = inactive; · = not tested or not shown; + = active, no number.

SMILES	zVAD death inh	Hck-Nef inh	Dynein transport	TNF necrop inh	Autophagy HCS	Mdm2 ligase inh
Cc1c(-c2ccn[nH]2)cc(NC(=O)c2ccc(Cl)cc2)c(=O)n1N	8	22	-0.4	0	i	-9
COc1ccc(-c2nn(-c3ccccc3)cc2/C=C2/SC(=S)N(Cc3ccco3)C2=O)c(C)c1	0	0	-0.68	-6	i	3
O=C(CCc1ccccc1)Nc1cccc(NC(=O)CCc2ccccc2)c1	0	1	0.017	1	i	-10
CCN1/C(=C/c2ccc3cc(C)ccc3[n+]2CC)Sc2ccccc21	9	10	-5.1*	-12	·	-60
C/C=C(/C)C(=O)O[C@H]1[C@@H](O)c2c(ccc3ccc(=O)oc23)OC1(C)C	-1	-2	-1.9	-1	i	·
C/C=C/C=N/Nc1nc(-c2ccc([N+](=O)[O-])cc2)cs1	1	2	1	0	i	-9
CCN(CC)c1ccc(/C=N/NC(=O)c2ccoc2C)cc1	5	61*	0.93	-3	·	-55
C=CCn1c(=N)c(C(=O)NCCCOC)cc2c(=O)n3cccc(C)c3nc21	0	200*	0.29	-1	i	-21
COC(=O)C1=CN(C)C=C(C(=O)OC)C1c1ccccc1Cl	1	70*	0.15	0	i	-8
CC(=O)Nc1nc(C)c(-c2csc(Nc3ccc(O)cc3)n2)s1	77*	1	2.1	1	i	-7
Cc1ccc(Nc2nc(N)nc(CN3CCN(Cc4ccc5c(c4)OCO5)CC3)n2)cc1Cl	1	2	-0.56	-11	+	-33
CCNS(=O)(=O)c1cccc(C(=O)c2c(C)cc3ccccn23)c1	0	-22	0.16	-4	i	-7
C/C(=N/NC(=O)CNC(=O)c1cccnc1)c1cccc([N+](=O)[O-])c1	1	-8	1.1	0	i	-10
CC1=NOC(=O)/C1=C\c1ccc(-c2cccc(Cl)c2)o1	0	7	-0.42	-2	i	-19
O=C(Nc1ccc(F)cc1)Nc1ccc([N+](=O)[O-])cn1	7	20	0.18	1	+	0
O=C(O)CC(C(=O)O)N1C(=O)/C(=C/C=C/c2ccco2)SC1=S (configuration not stated)	0	71*	0.16	2	·	-7
CN1CCc2c(sc3c2C(=O)NC(c2cn(Cc4ccccc4)c4ccccc24)N3)C1 (configuration not stated)	0	14	9.2	16	+	-7
CCC(=O)NS(=O)(=O)c1cccnc1Nc1ccccc1Cl	0	3	-0.66	-1	i	-14
CCCn1c(=NC(C)=O)c(C#N)cc2c(=O)n3cccc(C)c3nc21	0	56*	0.092	-2	i	·
CCCOC(=O)c1cc(-c2ccc(/C=C3/C(=O)N(C)C(=O)C(C#N)=C3C)o2)ccc1Cl	1	24	-3.7*	-2	i	·
Cc1ccc(NC(=O)/C(=C\c2ccccc2)NC(=O)/C=C/c2ccccc2)cc1	0	1	0.18	-11	i	-3
Cc1cccc(OCC(O)Cn2c(=N)n(CCN3CCCCC3)c3ccccc32)c1 (configuration not stated)	11	-1	-0.71	-7	+	-1
CCCOc1ccc(C(=O)NCCC(=O)NCCCC(=O)O)cc1	-1	6	0.15	1	·	-1
Cc1cc(C)nc(SC2=CS(=O)(=O)c3ccccc32)n1	0	6	-1.2	-9	i	4
O=C(COc1cccc2ccccc12)NNC(=O)CSCCO	1	4	-0.52	1	i	6
SMILES	zVAD death inh	Hck-Nef inh	Dynein transport	TNF necrop inh	Autophagy HCS	Mdm2 ligase inh
CCO[C@H]1OC(C(=O)NCc2ccccc2)=C[C@@H](c2cn(C(C)=O)c3ccccc23)[C@@H]1CCCO	3	-21	-0.38	4	i	·
O=C(Nc1nncs1)c1cc2c(s1)CCC2	2	-7	-1.1	-1	i	-11
CCCOC1OC(=O)c2c1ccc(OC)c2OC (configuration not stated)	0	0	2.2	1	i	-4
CCOC(=O)N/N=C/c1c(F)c(F)c(F)c(F)c1F	1	4	0.53	2	i	-2
COC(=O)C(NC(=O)c1ccco1)(Nc1ccc(Br)cn1)C(F)(F)F (configuration not stated)	1	0	-0.37	-2	i	-10
Cc1cc(C(F)(F)F)c(C#N)c(SCC(=O)Nc2nc3ccccc3s2)n1	1	-3	-2	3	+	-7
Nc1nnnn1/N=C/c1ccccc1OCc1ccc(Cl)cc1Cl	0	13	-0.47	-2	i	1
CCOC(=O)c1oc2nc3c(cc2c1N)COC(C)(C)C3	1	-2	-0.68	4	+	-18
COc1cc(/C=C2\SC(=O)N(c3ccc(Cl)cc3)C2=O)cc([N+](=O)[O-])c1O	-1	75*	0.48	0	i	-5
CC(=O)Nc1ccc(NC2=C/C(=N/S(=O)(=O)c3cccs3)c3ccccc3C2=O)cc1	23	18	-0.014	-22	+	-32
COc1cc2c(cc1NC(=O)/C=C/c1ccccc1)oc1ccccc12	28	2	-0.073	5	+	-18
COc1ccc(C(=O)NC(=O)NC2(C(Cl)(Cl)Cl)OCCO2)cc1	3	-9	-1.1	0	i	-38
Cc1nnc(NC(=O)c2oc3cc(C)c(C)cc3c2C)s1	0	5	2.4	1	+	-14
Cc1ccc(-c2ccc(/C=C3\SC(N4CCOCC4)=NC3=O)o2)cc1	-2	7	-0.54	-6	+	-6
CCC(Cc1ccccc1)NC(=O)C1=C(C)C(=O)OC12CCC(C)CC2 (configuration not stated)	-1	19	0.53	-1	i	-8
Nc1nc(-c2ccccn2)nc(N)c1Cc1ccccc1F	4	27	-1.4	-1	i	-3
Cc1nn(-c2ccccc2)c(C)c1/C=N/NC(=O)CSc1nc2ccccc2c(=O)n1-c1ccc(Br)cc1	0	7	1.6	-2	i	-3
Cc1ccc(S(=O)(=O)N2CCOC2CNC(=O)C(=O)NCc2ccncc2)cc1 (configuration not stated)	-1	19	-0.68	0	·	-6
COc1ccc(C(=O)N2c3ccc(F)cc3CCC2C)cc1OC (configuration not stated)	0	12	0.77	-4	i	-7
O=C(Nc1ccc(-c2csnn2)cc1)C1CC1	1	-3	0.41	2	·	83*
